Source: PubChem BioAssay
Most compounds without a hit are left out; they make up all but 4.6% or so of the library.
ALR H2O2 inh – inhibitors of human ALR sulfhydryl oxidase, primary screen, biochemical, H2O2 detection, HRP-luminol luminescence, single point | FAD-linked sulfhydryl oxidase ALR (Homo sapiens), P55789 | purified ALR, DTT oxidation | inhibition, % (test concentration not listed) | hit rate 3.8% among 290,000;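 active = mean replicate inhibition above about 79%, with every replicate also reaching it, limit read from the data; inconclusive = only one of the two criteria met; inactive = mean below limit and not every replicate reaching it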
Arr AP2 block – inhibitors of beta-arrestin/AP2 binding, primary screen, biochemical, GPCR trafficking, flow cytometry; AID 504490, 2011; FITC-arrestin peptide / GST-AP2 beads; AP2 beta2 appendage carries R879A mutation; inhibition, % at 10 µM; hit rate 0.31% among 340,000; beta-arrestin 1 C-terminal peptide binding to AP2 beta2-adaptin appendage (human);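 active = inhibition above a set limit, near 3 SD of compounds lacking own fluorescence, cut at about 54% in these data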;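 note: plate controls were DMSO wells for no effect and 5 µM unlabelled arrestin peptide for full effect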
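Material – AP2 appendage R879A on GSH beads · Buffer or medium – PBS with 0.05% Tween 20 and 0.1% BSA · Probe or stimulus – fluorescein-tagged arrestin peptide at 50 nM final · Incubation – compound with beads 12 min RT, then probe 1 h RT · Detection – high-throughput flow cytometry of beads, ex 488, em 535 nm · Evaluation – percent response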
PolyA inh – polyadenylation inhibitors in yeast reporter cells, primary screen, luminescence, S. cerevisiae | S. cerevisiae SKY197-pL101 polyadenylation reporter, beta-gal luminescence; efflux-impaired pdr1/pdr3 knockout yeast; score 100 = 6 SD above DMSO | activity score, % at 12 µM | hit rate 0.02% among 300,000;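 active = lowest replicate activity score at least 50, where 100 means six control SD above control mean; inconclusive = lowest score under 50 but half or more replicates reach 50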;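 note: yeast exposed to compound for 9 h at 30 °C; higher score means more reporter readthrough which indicates perturbed polyadenylation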
DSG3 Ab inh – inhibitors of pemphigus antibody binding to DSG3, primary screen, biochemical, bead-based, flow cytometry, scFv-GFP; Desmoglein-3 (Homo sapiens), P32926; DSG3-coupled beads, scFv-anti-DSG3-GFP binding; hits give low values; binding (percent of control), % at 10 µM; hit rate 0.48% among 310,000; AID 588358, 2011;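 active = binding more than 3 SD below its plate's average and above zero; inconclusive = below that plate limit but binding exactly zero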;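 note: hits lower antibody fragment binding to DSG3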
Target sequence (P32926 whole entry, looked up, the tested form may be a part): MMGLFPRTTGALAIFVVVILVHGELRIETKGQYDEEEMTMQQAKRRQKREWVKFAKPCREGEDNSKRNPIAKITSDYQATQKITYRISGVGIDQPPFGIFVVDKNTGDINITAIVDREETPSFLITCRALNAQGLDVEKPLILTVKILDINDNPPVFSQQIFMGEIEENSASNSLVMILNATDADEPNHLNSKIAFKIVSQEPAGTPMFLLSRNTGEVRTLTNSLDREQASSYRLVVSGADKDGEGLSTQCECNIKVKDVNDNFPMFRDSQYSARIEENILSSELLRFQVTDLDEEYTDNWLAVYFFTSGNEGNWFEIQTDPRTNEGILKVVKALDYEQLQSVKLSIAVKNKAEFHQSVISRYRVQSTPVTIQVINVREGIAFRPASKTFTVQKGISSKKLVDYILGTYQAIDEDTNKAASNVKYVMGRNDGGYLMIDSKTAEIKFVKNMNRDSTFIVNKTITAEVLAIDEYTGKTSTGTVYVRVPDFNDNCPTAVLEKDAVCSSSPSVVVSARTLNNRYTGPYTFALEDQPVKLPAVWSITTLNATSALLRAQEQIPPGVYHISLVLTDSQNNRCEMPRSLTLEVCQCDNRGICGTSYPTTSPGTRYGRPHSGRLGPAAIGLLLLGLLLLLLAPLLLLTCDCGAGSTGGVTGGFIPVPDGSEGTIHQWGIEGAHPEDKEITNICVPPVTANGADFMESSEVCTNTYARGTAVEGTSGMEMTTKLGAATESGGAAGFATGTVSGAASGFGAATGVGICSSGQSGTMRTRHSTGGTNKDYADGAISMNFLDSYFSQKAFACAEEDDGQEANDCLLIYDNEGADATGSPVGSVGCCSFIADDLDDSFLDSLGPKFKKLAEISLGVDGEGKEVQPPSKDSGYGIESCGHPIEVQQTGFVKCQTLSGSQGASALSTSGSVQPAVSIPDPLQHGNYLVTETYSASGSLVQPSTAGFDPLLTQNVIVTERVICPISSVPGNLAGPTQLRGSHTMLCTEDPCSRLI
NALP3 yeast inh – NALP3 inflammasome inhibitors in reconstituted yeast, primary screen, luminescence, uHTS; Yeast reconstituted NLRP3/ASC/caspase-1, beta-gal luminescence, 24 h; hit rate 0.39% among 330,000; inhibition, % at 10 µM;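 active = inhibition of 50% or more; inactive = inhibition below 50%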;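 note: plate controls were induced DMSO wells for no effect and uninduced yeast grown without galactose for full effect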
NALP1 inh – NALP1 inflammasome inhibitors in reconstituted yeast, colorimetric, S. cerevisiae, triplicate retest; hit rate 0.61% among 280,000; inhibition, % at 10 µM; S. cerevisiae NALP1/ASC/caspase-1 growth, X-gal OD620, 72 h; AID 2071, 2009; in the data active = inhibition mostly above about 24%, no sharp cut-off; inactive = mostly below about 32%
The depositor's hits bear a star; ? = inconclusive; . = no result given.

SMILES | ALR H2O2 inh | Arr AP2 block | PolyA inh | DSG3 Ab inh | NALP3 yeast inh | NALP1 inh
Cc1ccc(CNC(=O)C(NS(=O)(=O)c2ccc3nc(C)sc3c2)C(C)C)cc1 (configuration not stated) | 93* | 3 | 7 | 105 | 7 | 1
COC(=O)CCC(C)C1CCC2C3C(OC(C)=O)CC4CC(O)CCC4(C)C3CC(O)C12C (configuration not stated) | . | . | . | 104 | . | .
O=[N+]([O-])c1ccc(Cl)c(S(=O)(=O)Nc2ccc3cn[nH]c3c2)c1 | -4 | -9 | . | . | 0 | .
Cc1ccc(-c2nc(CS(=O)(=O)CC(=O)NCCN3CCOCC3)c(C)o2)cc1 | -3 | 5 | 1 | . | 6 | 21
COc1cc(/C=C2\SC(=Nc3ccccc3)N(CCc3c[nH]c4ccccc34)C2=O)ccc1OC(C)C(=O)O (configuration not stated) | 54 | 3 | -6 | 96 | 17 | 22
O=C(CSc1nc2nccnc2c(=O)n1Cc1cccs1)Nc1ccccc1 | 98* | 10 | -25 | 104 | -1 | 10
O=C(CCSC1=NCCCN1)c1ccc(F)cc1 | . | -6 | . | 81 | . | .
NC(=O)SCC(=O)Nc1ccccc1C(=O)O | 94* | -14 | 21 | 106 | -5 | -4
Cc1c(C)c2c(c(C)c1O)CCC(C)(C(=O)O)O2 (configuration not stated) | -17 | -1 | . | . | -9 | .
CC1=NN(c2ccc(C)cc2)C(=O)/C1=C\C=C\c1ccccc1 | -4 | -10 | -9 | 90 | 15 | 25
Oc1cccc(Nc2nc(N3CCOCC3)nc(N3CCOCC3)n2)c1 | 84* | -25 | 3 | 99 | 12 | -3
Cn1c(CN2CCN(c3ccc(Cl)cc3)CC2)nc2ccccc21 | 3 | 16 | 3 | 105 | 22 | 17
CC(C#N)(NC(=O)CN1CCN(S(=O)(=O)c2cccc(F)c2)CC1)C1CC1 (configuration not stated) | . | . | . | 93 | . | .
O=C(CNc1cc(S(=O)(=O)N2CCOCC2)ccc1N1CCCC1)Nc1ccc(Cl)cc1 | . | -4 | . | ? | . | .
O=C(Nc1ccc(O)cc1)c1ccc2c(c1)C(=O)N(N1C(=O)c3ccccc3C1=O)C2=O | 91* | -4 | 12 | 109 | 11 | 3
O=C(O)c1ccc(N/N=C/C=C/c2ccccc2)cc1 | 92* | 1 | 9 | 100 | 10 | .
CC1CCN(CCCn2c(=S)[nH]c3ccc(N4CCOCC4)cc3c2=O)CC1 | 85* | 0 | 11 | 100 | 11 | 3
Cc1cc(C(=O)OCC(=O)N2CCC(C)CC2)c2ccccc2n1 | -3 | -2 | . | 98 | 6 | .
O=S(=O)(c1ccccc1)N1CCN(CC(O)COc2ccc3c(c2)CCC3)CC1 (configuration not stated) | -1 | 26 | 9 | 79* | -3 | -11
C[C@@H]1CN([C@@H](C)CO)C(=O)CCCn2nncc2CO[C@H]1CN(C)C(=O)c1ccc2ccn(C)c2c1 | . | . | . | 101 | . | .
O=C(C[n+]1cccc(C(=O)Nc2ccccc2)c1)c1ccc([N+](=O)[O-])cc1 | -27 | 1 | 12 | 98 | 21 | 0
Cc1cc(C(=O)N2CCCC(Nc3ccc(C(C)C)cc3)C2)nn1C (configuration not stated) | 99* | 2 | -15 | 103 | 20 | 15
CSc1nc(-c2ccc(Cl)cc2Cl)[nH]c(=O)c1C#N | 96* | 0 | -10 | 102 | -4 | 17
Cc1cc(C)nc(OC(=O)c2ccc(Cl)cc2Cl)n1 | 98* | . | 3 | . | -16 | -6
Cc1ccc(S(=O)(=O)N2C[C@H]3C(=O)C[C@@H](c4ccc(Cl)cc4)N(S(=O)(=O)c4ccccc4C)[C@H]3C[C@H]2c2ccccc2)cc1 | . | . | . | 96 | . | .
SMILES | ALR H2O2 inh | Arr AP2 block | PolyA inh | DSG3 Ab inh | NALP3 yeast inh | NALP1 inh
O=C(/C=C/c1ccc([N+](=O)[O-])cc1)Nc1cccc(C(=O)Nc2ccccc2C(=O)O)c1 | 91* | 11 | -10 | 196 | . | 28*
O=C(NCC(=O)N1CCN(S(=O)(=O)c2c(F)cccc2F)CC1)c1ccccc1F | . | 16 | . | 105 | 17 | .
Cc1cc(NC(=O)CN2C(=O)NC(c3ccccc3)(c3ccc(C)c(C)c3)C2=O)no1 (configuration not stated) | 3 | 8 | . | 101 | 19 | .
CC(C)CCNc1nc(N)c([N+](=O)[O-])c(N2CCCCCC2)n1 | -6 | -12 | 3 | ? | 41 | 15
COc1ccccc1NC(=O)CSC(N)=O | 99* | 9 | -18 | 71 | 12 | 11
N#C/C(=C\c1ccc(-c2ccccc2)o1)C(=O)Nn1cnnc1 | 98* | 13 | 17 | 104 | 12 | 3
CCn1c(-c2cccs2)nc2ccccc21 | 7 | 4 | -1 | 101 | 14 | 15
CN(C(=O)c1cccc(NC(=O)Cc2cccc(NC(=O)C3CCCN(C(=O)c4ccccc4)C3)c2)c1)C1CCC1 (configuration not stated) | . | 7 | . | 93 | . | .
CCc1nnc(SCC(=O)Nc2ccccc2)nc1CC | 0 | 9 | 7 | 102 | 13 | 2
COc1ccc(-n2c(SCC(=O)Nc3ccccc3)nnc2-c2ccoc2C)cc1 | 96* | 12 | -12 | . | -2 | .
COc1ccc(C(=O)Nc2ccccc2N2CCCC2)cc1S(=O)(=O)N1CCOCC1 | 98* | 10 | 9 | 100 | 16 | .
COc1ccc(Br)cc1S(=O)(=O)N(CC(=O)N1CCN(C)CC1)c1ccccc1 | -2 | -12 | 4 | 104 | 24 | 19
C[C@@]12C(=O)Nc3ccc(Br)cc3C(=O)N1[C@H]1c3cc(Cl)ccc3OC[C@@H]1[C@@H]2c1ccccc1 | 1 | 23 | . | 99 | 19 | .
COc1cc(C2Nn3c(nnc3-c3ccccc3OC)S2)ccc1O (configuration not stated) | 99* | 3 | 11 | ? | 9 | -6
Cc1ccc(NC(=O)CSc2ccc3c(c2)OCCO3)nc1 | 98* | -2 | -11 | 104 | 38 | .
CCOC(=O)c1c(NC(=O)COc2cccc3c2CCN(C)C3=O)sc2c1CCC2 | 87* | 1 | -3 | 111 | 10 | 15
Cc1cc2c(Nc3cccc(O)c3)ncnc2s1 | 99* | 7 | 1 | 99 | 7 | 7
Cc1cc(C)nc(SCc2cc(=O)c(OC(=O)c3cc([N+](=O)[O-])ccc3Cl)co2)n1 | 94* | -1 | 11 | 95 | 15 | 40
O=c1nc(N/N=C/c2c[nH]c3ccccc23)cn[nH]1 | 1 | -3 | -8 | 89 | 9 | .
